Measurements from article PMC9896656 (Investigational new drugs, 2022).
Where two headings read alike, the source gives them in different places. Residues, ends and D or L forms follow the SMILES beside them. *: point of attachment. Cbz = O=C(OCc1ccccc1)*

Experiments:
CEM and COLO 205 cells = settings: 1 mM positive control, 24 h; cell line not stated
[1] = Differential nuclear staining; assay type: cell-based; settings: human, Hs-27 cells (non-cancerous reference) versus RPMI-8226 cells
Method in brief: (§1)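 Cells were seeded at 10,000/well in 96-well plates; adherent lines attached overnight. A 0.1–5 μM gradient was applied for 48 h, with 1% DMSO, 1 mM H2O2 and untreated wells. PI and Hoechst 33342 (5 μg/ml each) were added 2 h before reading at 37°C. Wells were imaged to separate dead from total nuclei. CC50 was obtained by linear interpolation of the dose-response. Selectivity index uses Hs-27 as the non-cancer reference.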

RPMI-8226 = assay: Differential nuclear staining; assay type: cell-based; settings: Homo sapiens, RPMI-8226, 48 h
Method in brief: as §1

[2] = Differential nuclear staining; assay type: cell-based; settings: human, Hs-27 cells (non-cancerous reference) versus PC-3 cells
Method in brief: as §1

PC-3 = assay: Differential nuclear staining; assay type: cell-based; settings: Homo sapiens, PC-3, 48 h
Method in brief: as §1

[3] = Differential nuclear staining; assay type: cell-based; settings: human, Hs-27 cells (non-cancerous reference) versus PANC-1 cells
Method in brief: as §1

PANC-1 = assay: Differential nuclear staining; assay type: cell-based; settings: Homo sapiens, PANC-1, 48 h
Method in brief: as §1

[4] = tested on: caspase-3/7 in COLO 205 cells; assay: Caspase-3/7 activation; assay type: cell-based, human; settings: COLO 205, 7.5 h, CC50 and twice the CC50, vs vehicle control (1% DMSO)
[5] = Differential nuclear staining; assay type: cell-based; settings: human, Hs-27 cells (non-cancerous reference) versus MM1 R cells
Method in brief: as §1

MM1 R = assay: Differential nuclear staining; assay type: cell-based; settings: Homo sapiens, MM.1R, 48 h
Method in brief: as §1

CEM cells [6] = assay: Mitochondrial membrane potential; assay type: cell-based, human; settings: 6 h, CC50 and twice the CC50, vs untreated and DMSO
CEM cells [7] = assay: Annexin V-FITC/PI apoptosis/necrosis assay; assay type: cell-based, human; settings: 24 h, 2x CC50, compared to DMSO solvent control
[8] = Differential nuclear staining; assay type: cell-based; settings: human, CCD-112-CoN cells (non-cancerous colon fibroblasts)
Method in brief: as §1

[9] = Differential nuclear staining; assay type: cell-based; settings: human, Hs-27 cells (non-cancerous reference) versus HL-60 cells
Method in brief: as §1

HL-60 = assay: Differential nuclear staining; assay type: cell-based; settings: Homo sapiens, HL-60, 48 h
Method in brief: as §1

[10] = Differential nuclear staining; assay type: cell-based; settings: human
Method in brief: as §1

MDA-MB-231 = assay: Differential nuclear staining; assay type: cell-based; settings: Homo sapiens, MDA-MB-231, 48 h
Method in brief: as §1

[11] = Differential nuclear staining; assay type: cell-based; settings: human, Hs-27 cells (non-cancerous reference) versus MM1 S cells
Method in brief: as §1

MM1 S = assay: Differential nuclear staining; assay type: cell-based; settings: Homo sapiens, MM1.S, 48 h
Method in brief: as §1

caspase-3/7 in CEM cells = assay: Caspase-3/7 activation; assay type: cell-based, human; settings: 7.5 h, CC50 and twice the CC50, vs vehicle control (1% DMSO)
[12] = Differential nuclear staining; assay type: cell-based; settings: human, HS-27 cells (normal foreskin, non-cancer)
Method in brief: as §1

[13] = Differential nuclear staining; assay type: cell-based; settings: human, Hs-27 cells (non-cancerous reference) versus U266 cells
Method in brief: as §1

U266 = assay: Differential nuclear staining; assay type: cell-based; settings: Homo sapiens, U-266, 48 h
Method in brief: as §1

CEM = assay: Differential nuclear staining; assay type: cell-based, human; settings: CEM; concentration used for cell cycle analysis
[14] = Differential nuclear staining; assay type: cell-based, human; settings: human, Hs-27 cells (non-cancerous reference) versus CEM cells
COLO 205 cells [15] = assay: Cell cycle profile analysis; assay type: cell-based, human; settings: COLO 205, CC20, 72 h
[16] = Differential nuclear staining; assay type: cell-based; settings: human, Hs-27 cells (non-cancerous reference) versus HT-29 cells
Method in brief: as §1

HT-29 = assay: Differential nuclear staining; assay type: cell-based; settings: Homo sapiens, HT-29, 48 h
Method in brief: as §1

CEM cells [17] = assay: Cell cycle profile analysis; assay type: cell-based, human; settings: CC20, 72 h
COLO 205 cells [18] = assay: Mitochondrial membrane potential; assay type: cell-based, human; settings: COLO 205, 6 h, CC50 and twice the CC50, vs untreated and DMSO
[19] = Differential nuclear staining; assay type: cell-based; settings: human, Hs-27 cells (non-cancerous reference) versus RAMOS cells
Method in brief: as §1

RAMOS = assay: Differential nuclear staining; assay type: cell-based; settings: Homo sapiens, Ramos, 48 h
Method in brief: as §1

COLO 205 cells [20] = assay: Reactive oxygen species accumulation; assay type: cell-based, human; settings: COLO 205, 6 h, compared with DMSO-treated cells
[21] = Differential nuclear staining; assay type: cell-based; settings: human; for selectivity ratio at 48 h: Hs-27 cells (non-cancerous reference) versus MCF-10 A cells; for CC50 at 48 h: MCF-10 A cells (breast epithelial)
Method in brief: as §1

[22] = Differential nuclear staining; assay type: cell-based, human; settings: human, Hs-27 cells (non-cancerous reference) versus COLO 205 cells
COLO 205 = assay: Differential nuclear staining; assay type: cell-based, human; settings: for CC20: COLO 205, concentration used for cell cycle analysis; for CC50: Homo sapiens
CEM cells [23] = assay: Reactive oxygen species accumulation; assay type: cell-based, human; settings: 6 h, compared with DMSO-treated cells
[24] = tested on: poly-ubiquitinated proteins in COLO 205 cells; assay: Western blot of poly-ubiquitinated proteins; assay type: cell-based, human; settings: COLO 205, 8 h, 2X CC50
Method in brief: (§2)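 3,000,000 cells per T-25 flask in 10 ml RPMI were treated 8 h at twice the CC50, with MG-132 and 0.3% PEG-400 vehicle controls. Cells were PBS-washed and lysed by boiling 15 min in 2x Laemmli buffer. 100 μg protein was run on 7% SDS-PAGE and transferred to PVDF. Blots were blocked overnight in 5% milk, then probed with mouse anti-ubiquitin (1 h) and HRP anti-mouse (1:10,000, 1 h). ECL imaging and densitometry followed.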

COLO 205 cells [25] = assay: Annexin V-FITC/PI apoptosis/necrosis assay; assay type: cell-based, human; settings: COLO 205, 24 h, 2x CC50, compared to DMSO solvent control
[26] = tested on: poly-ubiquitinated proteins in CEM cells; assay: Western blot of poly-ubiquitinated proteins; assay type: cell-based, human; settings: 8 h, in comparison to COLO 205
Method in brief: as §2

[27] = COLO 205, 24 h, read-out: 24 h CC50

OO [H20_2, hydrogen peroxide]
percentage of PS externalization (CEM and COLO 205 cells): 39%

O=C1C(=Cc2ccc(F)c(F)c2)CN(C(=O)C(Cl)Cl)CC1=Cc1ccc(F)c(F)c1 [compound 2608, 1-dichloroacetyl – 3,5-bis(3,4-difluorobenzylidene)-4-piperidone]
selectivity ratio at 48 h [1]: 11.5 | CC50 (RPMI-8226): 39.7 nM | selectivity ratio at 48 h [2]: 1.51 | CC50 (PC-3): 301 nM | selectivity ratio at 48 h [3]: 0.4 | CC50 (PANC-1): 1130 nM | caspase-3/7 activation [4]: significant caspase-3/7 activation | selectivity ratio at 48 h [5]: 28.4 | CC50 (MM1 R): 16 nM | mitochondrial depolarization (CEM cells [6]): significant mitochondrial depolarization | PS externalization (Annexin V-FITC positive cells) (CEM cells [7]): significant PS externalization | CC50 at 48 h [8]: 120 nM | selectivity ratio at 48 h [9]: 7.11 | CC50 (HL-60): 64 nM | selectivity ratio at 48 h [10]: 9.68 | CC50 (MDA-MB-231): 47 nM | selectivity ratio at 48 h [11]: 25.1 | CC50 (MM1 S): 18.1 nM | caspase-3/7 activation (caspase-3/7 in CEM cells): significant caspase-3/7 activation | CC50 at 48 h [12]: 455 nM | selectivity ratio at 48 h [13]: 31.6 | CC50 (U266): 14.4 nM | CC20 (CEM): 39.7 nM | selectivity ratio at 48 h [14]: 22.8 | DNA fragmentation (sub G0/G1) (COLO 205 cells [15]): but not in COLO 205 | cell cycle profile (COLO 205 cells [15]): did not alter the cell cycle profile | selectivity ratio at 48 h [16]: 2.8 | CC50 (HT-29): 162 nM | DNA fragmentation (sub G0/G1) (CEM cells [17]): induced DNA fragmentation | mitochondrial depolarization (COLO 205 cells [18]): significant mitochondrial depolarization | selectivity ratio at 48 h [19]: 4.79 | CC50 (RAMOS): 95 nM | ROS accumulation (COLO 205 cells [20]): Significant ROS | selectivity ratio at 48 h [21]: 2.6 | CC50 at 48 h [21]: 175 nM | selectivity ratio at 48 h [22]: 1.07 | CC20 (COLO 205): 761.6 nM | CC50 (COLO 205; [27]): 1900 nM | CC50 (COLO 205; COLO 205, 48 h): 424 nM | ROS accumulation (CEM cells [23]): Significant ROS | accumulation of high molecular weight poly-ubiquitinated proteins (densitometry) [24]: 0.40 fold increase | PS externalization (Annexin V-FITC positive cells) (COLO 205 cells [25]): significant PS externalization

CC(C)C[C@@H](C=O)NC(=O)[C@H](CC(C)C)NC(=O)[C@H](CC(C)C)NC(=O)OCc1ccccc1 [MG132, reference compound] (Cbz-Leu-Leu-Leu-aldehyde)
proteasome inhibition (poly-ubiquitinated proteins, in words) [26]: slight proteasome inhibition | accumulation of high molecular weight poly-ubiquitinated proteins (densitometry) [24]: 1 fold increase

O=C1C(=Cc2ccc(Cl)c(Cl)c2)CN(C(=O)C(Cl)Cl)CC1=Cc1ccc(Cl)c(Cl)c1 [compound 2610, 1-dichloroacetyl-3,5-bis(3,4-dichlorobenzylidene)-4-piperidone]
selectivity ratio at 48 h [1]: 0.599 | CC50 (RPMI-8226): 334 nM | selectivity ratio at 48 h [2]: 0.44 | CC50 (PC-3): 446 nM | selectivity ratio at 48 h [3]: 0.48 | CC50 (PANC-1): 414 nM | caspase-3/7 activation [4]: significant caspase-3/7 activation | selectivity ratio at 48 h [5]: 22.2 | CC50 (MM1 R): 9 nM | mitochondrial depolarization (CEM cells [6]): significant mitochondrial depolarization | PS externalization (Annexin V-FITC positive cells) (CEM cells [7]): significant PS externalization | CC50 at 48 h [8]: 176 nM | selectivity ratio at 48 h [9]: 8.33 | CC50 (HL-60): 24 nM | selectivity ratio at 48 h [10]: 1.65 | CC50 (MDA-MB-231): 121 nM | selectivity ratio at 48 h [11]: 7.66 | CC50 (MM1 S): 26.1 nM | caspase-3/7 activation (caspase-3/7 in CEM cells): significant caspase-3/7 activation | CC50 at 48 h [12]: 200 nM | selectivity ratio at 48 h [13]: 0.26 | CC50 (U266): 762 nM | CC20 (CEM): 37.2 nM | selectivity ratio at 48 h [14]: 6.66 | DNA fragmentation (sub G0/G1) (COLO 205 cells [15]): caused DNA fragmentation on both cell lines | cell cycle profile (COLO 205 cells [15]): did not alter the cell cycle profile | selectivity ratio at 48 h [16]: 5.55 | CC50 (HT-29): 36 nM | DNA fragmentation (sub G0/G1) (CEM cells [17]): caused DNA fragmentation on both cell lines | mitochondrial depolarization (COLO 205 cells [18]): significant mitochondrial depolarization | selectivity ratio at 48 h [19]: 5.55 | CC50 (RAMOS): 36 nM | ROS accumulation (COLO 205 cells [20]): Significant ROS | selectivity ratio at 48 h [21]: 1.66 | CC50 at 48 h [21]: 120 nM | selectivity ratio at 48 h [22]: 0.12 | CC20 (COLO 205): 1516.4 nM | CC50 (COLO 205; [27]): 3790 nM | CC50 (COLO 205; COLO 205, 48 h): 1660 nM | ROS accumulation (CEM cells [23]): Significant ROS | accumulation of high molecular weight poly-ubiquitinated proteins (densitometry) [24]: 1.41 fold increase | PS externalization (Annexin V-FITC positive cells) (COLO 205 cells [25]): significant PS externalization
